PubChem BioAssay AID651787 (The Scripps Research Institute Molecular Screening Center, 2012)
The campaign covered roughly 2,400 compounds. About 1,200 (50%) were called active.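 How the source made its calls: active means activation above the run cutoff, the mean activation over all tested wells plus 3 SD (cut at about 12% in these data); inactive means the rest.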 The set was probably picked from earlier hits. Not all results are given here.

Experiment: nonselective calcium mobilization agonists, CHO-Ga16 cells, counter-screen for hTAAR1 agonist project, cell-based, fluorescence, CHO-Ga16 parental line (AID 651787);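 further: 0% = DMSO wells and 100% = maximal ATP response on the peak over basal ratio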
Settings: Fluo-8 calcium fluorescence, at 3 µM, hits give high values, normalized to maximal ATP response, DMSO zero
Procedure, shortened: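 Test system: Parental CHO cells stably overexpressing Gα16, lacking hTAAR1 | Input: 750 cells in each well | Compound dosing: One dose of 3 µM (nominal) | Timing: 17-24 h seeding, dye 75 min 37 °C, 30 min RT | Measured by: Fluo-8 calcium-dye fluorescence | Read-out basis: % activation from peak-to-basal fluorescence ratio, DMSO to ATP scale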
With CCc1ccccc1S(=O)(=O)Cc1ccc(C(=O)NCCc2ccccc2)o1 the activation was 5.88% (inactive).
With COc1cc(OC)c(-n2cc(-c3ccc(Cl)cc3)[nH]c2=O)cc1Cl the activation was 74.4% (active).
For Fc1ccc(NC(=S)N2CCc3[nH]c4ccccc4c3C2)cc1, the activation was 11.5% (active).
In the case of Nc1cc(OC(=O)c2ccccc2Br)nn1S(=O)(=O)c1ccccc1, the activation is reported as 39.3% (active).
For CCCC1CCC(=NNC(=S)NCCc2ccccc2)CC1 (stereo not drawn), the activation was 14.1% (active).
For CCC(c1nnnn1Cc1ccco1)N(CCc1ccccc1)Cc1cc2ccc(OC)cc2[nH]c1=O (stereo not drawn), the activation was 4.24% (inactive).
For COc1ccc(C(N)c2csc(NC(=O)Nc3cccc(C(F)(F)F)c3)n2)cc1 (stereo not drawn), the activation was 22.4% (active).
For COCCCn1c(Cc2csc(Nc3cccc(Cl)c3)n2)nnc1SCC(=O)OC1CCCCC1, the activation was 3.91% (inactive).
In the case of CCCc1ccc(OCC(=O)NNC(=S)NC(=O)c2ccco2)cc1, the activation is reported as 64.1% (active).
In the case of CN(C)c1ccc(/C=C2\NC(=S)N(Cc3ccccc3)C2=O)cc1, the activation is reported as 67.4% (active).
In the case of COc1ccc(OC)c(NC(=S)N2CCc3ccccc3C2)c1, the activation is reported as 0.03% (inactive).
For NC(=O)C1=C[C@H](c2csc3ccccc23)C[C@H](OCc2ccc(CO)cc2)O1, the activation was 33.4% (active).
In the case of O=C(Nc1ccc(Cl)cc1)N1CCc2[nH]c3ccccc3c2C1, the activation is reported as 1.95% (inactive).
In the case of O=C(CNC(=O)c1ccccc1F)OCC(=O)c1c[nH]c2ccccc12, the activation is reported as 2.13% (inactive).
In the case of O=C(/C=C/[C@H]1O[C@@H](n2cnc3c(NC(=O)c4ccccc4)ncnc32)[C@H](O)[C@@H]1O)NCc1ccccc1, the activation is reported as 0.21% (inactive).
For O=C(Nc1ccc(F)cc1)Nc1nnc([C@H]2C[C@H](O)[C@@H](CO)O2)s1, the activation was 4.42% (inactive).
For CCOC(=O)Cc1csc(NC(=O)Nc2ccccc2)n1, the activation was 10.9% (inactive).
For c1ccc(Nc2nc(N3CCOCC3)c3ccccc3n2)cc1, the activation was 14.2% (active).
With Cc1cccc(NC(=O)C(C)N2C(=O)C3C4CC(C(Br)C4Br)C3C2=O)c1 (stereo not drawn) the activation was 25.2% (active).
In the case of CC(Oc1ccc(Cl)cc1)C(=O)OCC(=O)Nc1ncc(Cl)cc1Cl (stereo not drawn), the activation is reported as 14.9% (active).
With COc1ccc(C(=O)NC(=S)NNC(=O)CCc2ccccc2)cc1 the activation was 87.2% (active).
For O=C1C=C(c2ccc(Cl)cc2)C(=O)N1Nc1ccccc1, the activation was 46% (active).
In the case of CCC(C(=O)Nc1ccc(C(C)C)cc1)c1ccccc1 (stereo not drawn), the activation is reported as 75.1% (active).
